Assay results taken from ChEMBL document CHEMBL3525907, “Studies on the metabolism and biological activity of the epimers of sulindac” (Drug Metab Dispos, 2011).
Calls of active or inactive are those of the source. The calls are words filed in the database; no cut-off is given here.

Tests used:
Liver microsome [1] = experiment: Drug metabolism in rat liver microsomes at […] after 60 mins by HPLC analysis; type: ADME; details: 1 h
In short: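 Uninduced rat liver microsomes (100,000g pellet, washed), 20–80 μg protein, incubated with 20 nmol sulindac epimer in 100 μl 100 mM potassium phosphate pH 7.4 with NADPH-regenerating system (1.5 mM NADPH, 5 mM glucose 6-phosphate, G6PDH, 5 mM MgCl2), 60 min, 37°C. Stopped with 3 volumes acetonitrile; sulfone quantified by C18 HPLC. Six rat preparations.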

[2] = Drug metabolism in rat liver cytosolic fraction at 20 nM after 60 mins by HPLC analysis; type: ADME, tissue-based; details: cytosol, 1 h
Cytochrome P450 1A1 = Cytochrome P450 1A1 (Rattus norvegicus, UniProt P00185); experiment: Drug metabolism assessed as rat recombinant CYP1A1-mediated sulindac sulfone formation measured per pmol of protein at 500 uM after 90 mins by HPLC analysis; type: ADME; details: recombinant enzyme, 1.5 h
In short: (§1)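 Recombinant rat or human P450 Supersomes (some with cytochrome b5, variable reductase) incubated with (R)-sulindac at 500 μM or (S)-sulindac at 200 μM plus NADPH-regenerating system in 100 mM potassium phosphate pH 7.4 at 37°C, linear up to 90 min; acetonitrile stop; sulfone by C18 HPLC at 330 nm; ≥3 runs; pmol/pmol enzyme/h, mean ± S.E.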

Cytochrome P450 1A2 [3] = biological target: Cytochrome P450 1A2 (Rattus norvegicus, UniProt P04799); experiment: Drug metabolism assessed as rat recombinant CYP1A2-mediated sulindac sulfone formation measured per pmol of protein at 500 uM after 90 mins by HPLC analysis; type: ADME; details: recombinant enzyme, 1.5 h; in short: as §1
Chain of Cytochrome P450 1A2 (Rattus norvegicus, UniProt P04799) (P04799 whole entry): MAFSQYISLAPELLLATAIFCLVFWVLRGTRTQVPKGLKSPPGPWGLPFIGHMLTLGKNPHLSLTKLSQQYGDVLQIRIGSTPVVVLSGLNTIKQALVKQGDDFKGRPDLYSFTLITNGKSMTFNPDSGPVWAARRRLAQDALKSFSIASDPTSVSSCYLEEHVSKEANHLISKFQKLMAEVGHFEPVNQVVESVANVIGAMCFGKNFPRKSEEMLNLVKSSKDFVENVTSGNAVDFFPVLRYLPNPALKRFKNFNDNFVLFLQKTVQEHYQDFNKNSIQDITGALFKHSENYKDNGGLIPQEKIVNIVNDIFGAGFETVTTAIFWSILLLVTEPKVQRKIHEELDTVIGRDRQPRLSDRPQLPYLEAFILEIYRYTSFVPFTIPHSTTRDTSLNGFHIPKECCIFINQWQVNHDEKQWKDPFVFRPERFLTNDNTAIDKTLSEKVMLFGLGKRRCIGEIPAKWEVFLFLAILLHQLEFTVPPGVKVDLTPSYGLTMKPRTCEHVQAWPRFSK

Cytochrome P450 1A2 [4] = biological target: Cytochrome P450 1A2 (Homo sapiens, UniProt P05177); experiment: Drug metabolism assessed as human recombinant CYP1A2-mediated sulindac sulfone formation measured per pmol of protein at 500 uM after 90 mins by HPLC analysis; type: ADME; details: recombinant enzyme, 1.5 h; in short: as §1
Chain of Cytochrome P450 1A2 (Homo sapiens, UniProt P05177) (P05177 whole entry): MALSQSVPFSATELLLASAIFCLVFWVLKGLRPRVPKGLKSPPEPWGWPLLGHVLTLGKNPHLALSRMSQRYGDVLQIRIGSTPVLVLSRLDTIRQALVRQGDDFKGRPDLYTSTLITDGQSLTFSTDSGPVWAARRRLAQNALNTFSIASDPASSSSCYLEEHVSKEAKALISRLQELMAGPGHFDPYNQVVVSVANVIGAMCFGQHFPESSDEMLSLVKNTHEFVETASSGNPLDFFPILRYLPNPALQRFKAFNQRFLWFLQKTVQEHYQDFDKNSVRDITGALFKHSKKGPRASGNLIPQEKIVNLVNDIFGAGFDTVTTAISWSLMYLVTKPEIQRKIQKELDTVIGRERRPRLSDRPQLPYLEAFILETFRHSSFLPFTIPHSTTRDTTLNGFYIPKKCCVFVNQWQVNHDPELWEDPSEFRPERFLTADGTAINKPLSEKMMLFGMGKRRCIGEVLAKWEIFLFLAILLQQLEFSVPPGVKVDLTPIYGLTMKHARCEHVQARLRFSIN

Cytochrome P450 1B1 = Cytochrome P450 1B1 (Homo sapiens, UniProt Q16678); experiment: Drug metabolism assessed as human recombinant CYP1B1-mediated sulindac sulfone formation measured per pmol of protein at 500 uM after 90 mins by HPLC analysis; type: ADME; details: recombinant enzyme, 1.5 h; in short: as §1
Chain of Cytochrome P450 1B1 (Q16678 whole entry): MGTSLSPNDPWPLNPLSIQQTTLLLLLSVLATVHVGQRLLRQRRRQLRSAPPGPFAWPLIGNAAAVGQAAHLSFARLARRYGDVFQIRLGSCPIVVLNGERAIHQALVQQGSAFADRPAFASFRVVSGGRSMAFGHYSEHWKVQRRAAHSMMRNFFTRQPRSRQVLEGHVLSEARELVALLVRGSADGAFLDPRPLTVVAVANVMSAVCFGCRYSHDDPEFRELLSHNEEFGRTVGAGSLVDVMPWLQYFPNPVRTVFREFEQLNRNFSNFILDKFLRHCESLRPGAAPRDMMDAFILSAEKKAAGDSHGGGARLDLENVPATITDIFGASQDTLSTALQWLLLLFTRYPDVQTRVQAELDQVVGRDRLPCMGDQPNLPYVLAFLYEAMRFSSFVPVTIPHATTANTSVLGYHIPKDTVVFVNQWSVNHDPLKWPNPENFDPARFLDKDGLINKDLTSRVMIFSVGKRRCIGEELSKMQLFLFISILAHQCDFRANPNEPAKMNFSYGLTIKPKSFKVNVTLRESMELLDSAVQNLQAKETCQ

Cytochrome P450 3A4 = Cytochrome P450 3A4 (Homo sapiens, UniProt P08684); experiment: Drug metabolism assessed as human recombinant CYP3A4-mediated sulindac sulfone formation measured per pmol of protein at 500 uM after 90 mins by HPLC analysis; type: ADME; details: recombinant enzyme, 1.5 h; in short: as §1
Chain of Cytochrome P450 3A4 (P08684 whole entry): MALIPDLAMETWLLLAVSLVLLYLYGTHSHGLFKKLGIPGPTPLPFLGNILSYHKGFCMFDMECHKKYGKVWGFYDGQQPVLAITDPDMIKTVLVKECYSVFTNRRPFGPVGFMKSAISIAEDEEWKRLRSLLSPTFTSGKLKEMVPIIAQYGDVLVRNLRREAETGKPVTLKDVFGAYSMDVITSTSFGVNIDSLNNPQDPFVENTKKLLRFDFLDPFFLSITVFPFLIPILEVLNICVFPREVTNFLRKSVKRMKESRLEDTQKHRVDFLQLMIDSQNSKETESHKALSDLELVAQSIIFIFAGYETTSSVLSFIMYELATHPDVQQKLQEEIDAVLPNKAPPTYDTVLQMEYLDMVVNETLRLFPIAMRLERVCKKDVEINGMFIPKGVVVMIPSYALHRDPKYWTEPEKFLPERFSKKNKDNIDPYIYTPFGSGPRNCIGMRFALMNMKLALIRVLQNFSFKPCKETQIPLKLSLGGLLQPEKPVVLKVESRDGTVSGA

Cytochrome P450 3A2 = Cytochrome P450 3A2 (Rattus norvegicus, UniProt P05183); experiment: Drug metabolism assessed as rat recombinant CYP3A2-mediated sulindac sulfone formation measured per pmol of protein at 500 uM after 90 mins by HPLC analysis; type: ADME; details: recombinant enzyme, 1.5 h; in short: as §1
Chain of Cytochrome P450 3A2 (P05183 whole entry): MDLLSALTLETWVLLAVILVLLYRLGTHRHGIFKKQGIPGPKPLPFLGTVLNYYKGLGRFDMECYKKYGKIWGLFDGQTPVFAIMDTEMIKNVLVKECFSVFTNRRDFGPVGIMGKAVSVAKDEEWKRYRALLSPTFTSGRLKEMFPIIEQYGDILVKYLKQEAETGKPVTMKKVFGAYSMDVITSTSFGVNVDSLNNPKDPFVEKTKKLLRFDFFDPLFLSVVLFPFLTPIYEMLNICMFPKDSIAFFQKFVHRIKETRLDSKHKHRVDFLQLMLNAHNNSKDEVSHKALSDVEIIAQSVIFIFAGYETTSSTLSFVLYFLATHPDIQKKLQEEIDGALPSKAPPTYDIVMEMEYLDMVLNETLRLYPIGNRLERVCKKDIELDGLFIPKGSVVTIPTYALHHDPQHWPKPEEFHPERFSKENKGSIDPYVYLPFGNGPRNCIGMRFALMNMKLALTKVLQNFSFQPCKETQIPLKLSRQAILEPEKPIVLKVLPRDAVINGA

Cytochrome P450 2B1 = Cytochrome P450 2B1 (Rattus norvegicus, UniProt P00176); experiment: Drug metabolism assessed as rat recombinant CYP2B1-mediated sulindac sulfone formation measured per pmol of protein at 500 uM after 90 mins by HPLC analysis; type: ADME; details: recombinant enzyme, 1.5 h; in short: as §1
Chain of Cytochrome P450 2B1 (P00176 whole entry): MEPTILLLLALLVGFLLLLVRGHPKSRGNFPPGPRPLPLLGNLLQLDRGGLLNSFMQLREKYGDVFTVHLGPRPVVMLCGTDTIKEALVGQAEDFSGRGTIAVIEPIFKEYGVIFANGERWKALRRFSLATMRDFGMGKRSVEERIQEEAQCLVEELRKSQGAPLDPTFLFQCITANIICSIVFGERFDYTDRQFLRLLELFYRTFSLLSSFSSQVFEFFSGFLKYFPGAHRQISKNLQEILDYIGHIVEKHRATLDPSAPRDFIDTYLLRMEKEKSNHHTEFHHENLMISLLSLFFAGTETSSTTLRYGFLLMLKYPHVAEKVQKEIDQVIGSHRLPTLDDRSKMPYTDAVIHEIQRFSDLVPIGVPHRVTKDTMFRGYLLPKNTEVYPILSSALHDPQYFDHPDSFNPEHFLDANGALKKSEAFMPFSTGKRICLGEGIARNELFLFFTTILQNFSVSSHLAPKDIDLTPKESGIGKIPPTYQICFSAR

Cytochrome P450 2C8 = Cytochrome P450 2C8 (Homo sapiens, UniProt P10632); experiment: Drug metabolism assessed as human recombinant CYP2C8-mediated sulindac sulfone formation measured per pmol of protein at 500 uM after 90 mins by HPLC analysis; type: ADME; details: recombinant enzyme, 1.5 h; in short: as §1
Chain of Cytochrome P450 2C8 (P10632 whole entry): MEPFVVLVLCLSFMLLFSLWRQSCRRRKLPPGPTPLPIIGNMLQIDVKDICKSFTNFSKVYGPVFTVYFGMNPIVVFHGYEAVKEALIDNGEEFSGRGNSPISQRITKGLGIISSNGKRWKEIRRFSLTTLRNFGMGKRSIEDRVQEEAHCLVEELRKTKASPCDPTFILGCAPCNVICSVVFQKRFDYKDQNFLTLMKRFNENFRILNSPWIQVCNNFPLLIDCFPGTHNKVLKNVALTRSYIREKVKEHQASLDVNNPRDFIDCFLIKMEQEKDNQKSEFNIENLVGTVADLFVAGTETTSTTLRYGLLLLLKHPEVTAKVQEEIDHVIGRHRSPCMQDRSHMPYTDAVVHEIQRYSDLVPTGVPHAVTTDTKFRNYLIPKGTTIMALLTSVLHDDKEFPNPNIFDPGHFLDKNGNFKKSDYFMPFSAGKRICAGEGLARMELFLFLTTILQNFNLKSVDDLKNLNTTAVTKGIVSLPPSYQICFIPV

Cytochrome P450 2C9 = Cytochrome P450 2C9 (Homo sapiens, UniProt P11712); experiment: Drug metabolism assessed as human recombinant CYP2C9-mediated sulindac sulfone formation measured per pmol of protein at 500 uM after 90 mins by HPLC analysis; type: ADME; details: recombinant enzyme, 1.5 h; in short: as §1
Chain of Cytochrome P450 2C9 (P11712 whole entry): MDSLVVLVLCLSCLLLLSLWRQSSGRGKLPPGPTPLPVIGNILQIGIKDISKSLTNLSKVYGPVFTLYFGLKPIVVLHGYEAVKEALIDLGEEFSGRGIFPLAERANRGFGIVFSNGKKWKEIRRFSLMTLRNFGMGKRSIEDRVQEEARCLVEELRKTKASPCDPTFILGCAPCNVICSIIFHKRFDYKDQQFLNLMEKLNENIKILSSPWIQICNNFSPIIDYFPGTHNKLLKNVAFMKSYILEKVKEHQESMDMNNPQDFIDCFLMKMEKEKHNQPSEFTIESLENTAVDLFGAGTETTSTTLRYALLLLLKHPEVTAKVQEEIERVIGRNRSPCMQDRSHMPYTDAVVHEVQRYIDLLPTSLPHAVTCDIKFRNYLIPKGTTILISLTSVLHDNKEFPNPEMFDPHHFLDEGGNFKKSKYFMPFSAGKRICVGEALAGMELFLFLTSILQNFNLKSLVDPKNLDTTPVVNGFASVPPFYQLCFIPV

Cytochrome P450 2C19 = Cytochrome P450 2C19 (Homo sapiens, UniProt P33261); experiment: Drug metabolism assessed as human recombinant CYP2C19-mediated sulindac sulfone formation measured per pmol of protein at 500 uM after 90 mins by HPLC analysis; type: ADME; details: recombinant enzyme, 1.5 h; in short: as §1
Chain of Cytochrome P450 2C19 (P33261 whole entry): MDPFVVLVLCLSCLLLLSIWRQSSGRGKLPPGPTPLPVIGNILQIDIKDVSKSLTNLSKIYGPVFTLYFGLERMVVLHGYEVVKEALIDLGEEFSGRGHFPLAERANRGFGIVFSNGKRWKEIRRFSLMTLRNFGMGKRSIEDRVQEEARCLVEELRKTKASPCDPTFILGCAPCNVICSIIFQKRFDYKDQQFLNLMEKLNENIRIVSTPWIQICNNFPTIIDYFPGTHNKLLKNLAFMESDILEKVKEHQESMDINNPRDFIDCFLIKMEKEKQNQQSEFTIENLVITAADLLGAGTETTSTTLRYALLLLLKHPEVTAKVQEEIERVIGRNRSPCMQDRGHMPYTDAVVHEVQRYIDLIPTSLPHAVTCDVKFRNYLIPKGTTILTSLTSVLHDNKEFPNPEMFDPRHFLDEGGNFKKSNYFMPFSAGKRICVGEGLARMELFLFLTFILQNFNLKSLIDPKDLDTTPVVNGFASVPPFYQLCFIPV

Cytochrome P450 2D6 = Cytochrome P450 2D6 (Homo sapiens, UniProt P10635); experiment: Drug metabolism assessed as human recombinant CYP2D6-mediated sulindac sulfone formation measured per pmol of protein at 500 uM after 90 mins by HPLC analysis; type: ADME; details: recombinant enzyme, 1.5 h; in short: as §1
[5] = Drug metabolism in human HepG2 cells assessed as induction of cytochrome P450-mediated sulindac sulfone formation at 125 uM preincubated for 2 to 24 hrs followed by compound-washout and fresh compound addition measured after 1 hr by HPLC analysis; type: ADME, cell-based; details: hepg2, 1 h
In short: (§2)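 HepG2 cells in MEM/10% FBS grown to 80% confluence, pretreated 2–24 h with 125 μM (R)- or (S)-sulindac at 37°C, 5% CO2; washed with PBS, then 200 μM (R)- or (S)-sulindac in fresh medium for 1 h at 37°C; medium mixed with 3 volumes acetonitrile and analysed by HPLC for sulfone.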

[6] = Activity of cytochrome P450 in human HepG2 cells assessed as enzyme-mediated drug metabolism at 125 uM preincubated for 2 to 24 hrs followed by compound-washout and fresh compound addition measured after 1 hr by HPLC analysis; type: ADME, cell-based; details: hepg2, 1 h; in short: as §2
[7] = Drug metabolism assessed as Escherichia coli MSRB-mediated reduced product formation; type: ADME
[8] = biological target: Methionine-R-sulfoxide reductase B2, mitochondrial (Homo sapiens, UniProt Q9Y3D2); experiment: Drug metabolism assessed as human MSRB2-mediated reduced product formation; type: ADME
Chain of Methionine-R-sulfoxide reductase B2, mitochondrial (Q9Y3D2 whole entry): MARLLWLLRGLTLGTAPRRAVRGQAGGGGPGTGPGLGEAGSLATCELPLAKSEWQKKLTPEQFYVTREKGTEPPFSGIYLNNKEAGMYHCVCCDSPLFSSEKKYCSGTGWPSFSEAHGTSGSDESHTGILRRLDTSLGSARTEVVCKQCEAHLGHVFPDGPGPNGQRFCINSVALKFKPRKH

[9] = biological target: Methionine-R-sulfoxide reductase B3 (Homo sapiens, UniProt Q8IXL7); experiment: Drug metabolism assessed as human MSRB3-mediated reduced product formation; type: ADME
Chain of Methionine-R-sulfoxide reductase B3 (Q8IXL7 whole entry): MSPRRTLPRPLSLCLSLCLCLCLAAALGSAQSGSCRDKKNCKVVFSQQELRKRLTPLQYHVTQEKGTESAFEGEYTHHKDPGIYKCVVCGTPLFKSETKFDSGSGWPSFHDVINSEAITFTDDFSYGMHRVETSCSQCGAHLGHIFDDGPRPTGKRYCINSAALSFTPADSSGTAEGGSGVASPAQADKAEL

[10] = biological target: T1, Methionine-R-sulfoxide reductase B1 (Rattus norvegicus, UniProt Q52KJ8); experiment: Drug metabolism in rat liver S100 fraction assessed as MSRB1-mediated reduced product formation measured per mg of protein at 200 uM by HPLC analysis; type: ADME, tissue-based
T1 sequence (Q52KJ8 whole entry): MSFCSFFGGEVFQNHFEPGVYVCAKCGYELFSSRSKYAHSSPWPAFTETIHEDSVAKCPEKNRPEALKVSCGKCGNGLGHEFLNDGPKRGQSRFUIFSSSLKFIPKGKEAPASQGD
In short: (§3)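 Fractions (S-100, 30–70% ammonium sulfate cut) from rat liver purification; aliquots incubated with 200 μM (R)-sulindac or 200 μM DABS-R-Met(o) in 100 mM Tris pH 7.4 with 15 mM DTT or Trx system (1 mM NADPH, TrxB, TrxA), 37°C. Stopped with acetonitrile; C18 HPLC, sulindac sulfide at 330 nm, DABS-Met at 436 nm. Specific activity as nmol product/mg protein/h.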

[11] = biological target: T1, Methionine-R-sulfoxide reductase B1; experiment: Drug metabolism in rat liver ammonium sulfate fraction assessed as MSRB1-mediated reduced product formation measured per mg of protein at 200 uM by HPLC analysis; type: ADME, tissue-based; in short: as §3
[12] = biological target: T1, Methionine-R-sulfoxide reductase B1; experiment: Drug metabolism in rat liver DEAE fraction assessed as MSRB1-mediated reduced product formation measured per mg of protein at 200 uM by HPLC analysis; type: ADME, tissue-based
In short: (§4)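 Fractions from rat liver reductase purification (S-100, 30–70% ammonium sulfate cut, DEAE pool, G50 gel filtration) incubated with 200 μM (R)-sulindac in 100 mM Tris pH 7.4 with 15 mM DTT, 37°C, 100 μl; stopped with acetonitrile; sulindac sulfide quantified by C18 HPLC at 330 nm; specific activity as nmol product/mg protein/h.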

[13] = biological target: T1, Methionine-R-sulfoxide reductase B1; experiment: Drug metabolism in rat liver G50 fraction assessed as MSRB1-mediated reduced product formation measured per mg of protein at 200 uM by HPLC analysis; type: ADME, tissue-based; in short: as §4
MRC5 = experiment: Cytoprotective activity in TBHP-induced human MRC5 cells at 500 uM incubated for 48 hrs prior to TBHP-challenge measured after 2 hrs; type: functional, cell-based
In short: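 Normal lung cells preincubated 48 h with 500 μM (R)- or (S)-sulindac or no drug, then challenged with TBHP; viability expressed as percent of cells not exposed to TBHP; mean and S.E. of five repeats; p < 0.05 versus no-drug controls.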

A549 = experiment: Potentiation of TBHP-induced cytotoxicity in human A549 cells at 500 uM incubated for 48 hrs prior to TBHP-challenge measured after 2 hrs; type: functional, cell-based
Zone of skin [14] = experiment: Drug metabolism in Sprague-Dawley rat skin assessed as sulindac sulfone formation at 2 mg, ip after 0.5 to 4 hrs by HPLC analysis; details: in vivo
Zone of skin [15] = experiment: Drug metabolism in Sprague-Dawley rat skin assessed as sulindac sulfide formation at 2 mg, ip after 0.5 to 4 hrs by HPLC analysis; details: in vivo
Liver [16] = experiment: Drug metabolism in Sprague-Dawley rat liver assessed as sulindac sulfone formation at 2 mg, ip after 0.5 to 4 hrs by HPLC analysis; details: in vivo
Liver [17] = experiment: Drug metabolism in Sprague-Dawley rat liver assessed as sulindac sulfide formation at 2 mg, ip after 0.5 to 4 hrs by HPLC analysis; details: in vivo
Plasma [18] = experiment: Drug metabolism in Sprague-Dawley rat plasma assessed as sulindac sulfone formation at 2 mg, ip after 0.5 to 4 hrs by HPLC analysis; details: in vivo
Plasma [19] = experiment: Drug metabolism in Sprague-Dawley rat plasma assessed as sulindac sulfide formation at 2 mg, ip after 0.5 to 4 hrs by HPLC analysis; details: in vivo
Liver microsome [20] = experiment: Drug metabolism in rat liver microsomes assessed as sulindac sulfone formation at 200 µM after 60 mins by HPLC analysis in presence of NADPH; details: 1 h
[21] = biological target: T1, Methionine-R-sulfoxide reductase B1; experiment: Activity of MSRB1 in rat liver S100 fraction assessed as enzyme-mediated drug metabolism measured per mg of protein at 200 uM by HPLC analysis; type: ADME; in short: as §4
[22] = biological target: T1, Methionine-R-sulfoxide reductase B1; experiment: Activity of MSRB1 in rat liver ammonium sulfate fraction assessed as enzyme-mediated drug metabolism measured per mg of protein at 200 uM by HPLC analysis; type: ADME; in short: as §4
[23] = biological target: T1, Methionine-R-sulfoxide reductase B1; experiment: Activity of MSRB1 in rat liver DEAE fraction assessed as enzyme-mediated drug metabolism measured per mg of protein at 200 uM by HPLC analysis; type: ADME; in short: as §4
[24] = biological target: T1, Methionine-R-sulfoxide reductase B1; experiment: Activity of MSRB1 in rat liver G50 fraction assessed as enzyme-mediated drug metabolism measured per mg of protein at 200 uM by HPLC analysis; type: ADME; in short: as §4
[25] = biological target: T1, Methionine-R-sulfoxide reductase B1; experiment: Drug metabolism in rat liver S100 fraction assessed as MSRB1-mediated DABS-Met formation measured per mg of protein at 200 uM by HPLC analysis; type: ADME, tissue-based; in short: as §3
[26] = biological target: T1, Methionine-R-sulfoxide reductase B1; experiment: Drug metabolism in rat liver ammonium sulfate fraction assessed as MSRB1-mediated DABS-Met formation measured per mg of protein at 200 uM by HPLC analysis; type: ADME, tissue-based; in short: as §3
[27] = biological target: T1, Methionine-R-sulfoxide reductase B1; experiment: Drug metabolism in rat liver DEAE fraction assessed as MSRB1-mediated DABS-Met formation measured per mg of protein at 200 uM by HPLC analysis; type: ADME, tissue-based
In short: (§5)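 Rat liver purification fractions (DEAE, G50 peak) assayed with 200 μM DABS-R-Met(o) in 100 mM Tris pH 7.4, DTT (15 mM) or Trx system (1 mM NADPH, TrxB, TrxA) as reductant, 37°C; acetonitrile stop; DABS-Met resolved on C18 HPLC, absorbance 436 nm; activity per mg protein, expressed as purification factor.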

[28] = biological target: T1, Methionine-R-sulfoxide reductase B1; experiment: Drug metabolism in rat liver G50 fraction assessed as MSRB1-mediated DABS-Met formation measured per mg of protein at 200 uM by HPLC analysis; type: ADME, tissue-based; in short: as §5

## CC1=C(CC(=O)O)c2cc(F)ccc2/C1=C\c1ccc([S+](C)[O-])cc1 (single isomer, unassigned)
Liver microsome [1]
  Drug metabolism: metabolite_not_detected
[2]
  Drug metabolism: metabolite_not_detected
Cytochrome P450 1A1
  Drug metabolism: 380 pmol/h
Cytochrome P450 1A2 [3]
  Drug metabolism: 460 pmol/h
Cytochrome P450 1A2 [4]
  Drug metabolism: 130 pmol/h
Cytochrome P450 1B1
  Drug metabolism: 73 pmol/h
Cytochrome P450 3A4
  Drug metabolism: 47 pmol/h
Cytochrome P450 3A2
  Drug metabolism: metabolite_not_detected
Cytochrome P450 2B1
  Drug metabolism: metabolite_not_detected
Cytochrome P450 2C8
  Drug metabolism: metabolite_not_detected
Cytochrome P450 2C9
  Drug metabolism: metabolite_not_detected
Cytochrome P450 2C19
  Drug metabolism: metabolite_not_detected
Cytochrome P450 2D6
  Drug metabolism: metabolite_not_detected
[5]
  Drug metabolism: metabolite_detected
[6]
  Drug metabolism: metabolite_detected
[7]
  Drug metabolism: metabolite_not_detected
[8]
  Drug metabolism: metabolite_not_detected
[9]
  Drug metabolism: metabolite_not_detected
[10]
  Drug metabolism: 4.2 nmol/h
[11]
  Drug metabolism: 5.6 nmol/h
[12]
  Drug metabolism: 32.6 nmol/h
[13]
  Drug metabolism: 1160 nmol/h
MRC5
  Activity: Active
A549
  Activity: Active
Zone of skin [14]
  Drug metabolism: metabolite_detected
Zone of skin [15]
  Drug metabolism: metabolite_detected
Liver [16]
  Drug metabolism: metabolite_detected
Liver [17]
  Drug metabolism: metabolite_detected
Plasma [18]
  Drug metabolism: metabolite_detected
Plasma [19]
  Drug metabolism: metabolite_detected
Liver microsome [20]
  Drug metabolism: metabolite_detected

## CSCC[C@H](NS(=O)(=O)c1ccc(/N=N/c2ccc(N(C)C)cc2)cc1)C(=O)O
[21]
  Drug metabolism: metabolite_detected
[22]
  Drug metabolism: metabolite_detected
[23]
  Drug metabolism: metabolite_detected
[24]
  Drug metabolism: metabolite_detected

## CN(C)c1ccc(/N=N/c2ccc(S(=O)(=O)N[C@@H](CC[S@@+](C)[O-])C(=O)O)cc2)cc1
[25]
  Drug metabolism: metabolite_detected
[26]
  Drug metabolism: metabolite_detected
[27]
  Drug metabolism: metabolite_detected
[28]
  Drug metabolism: metabolite_detected
